According to ChEMBL document CHEMBL3414458, “Discovery of novel 2,5-dioxoimidazolidine-based P2X(7) receptor antagonists as constrained analogues of KN62” (J Med Chem, 2015):

biological target: T1, P2X purinoceptor 7 (Homo sapiens, UniProt Q99572); test: Antagonist activity at recombinant human P2X7 receptor expressed in HEK293 cells assessed as inhibition of BzATP-induced intracellular ethidium bromide uptake after 2 hrs by fluorescence assay; type: cell-based; settings: not given
T1 sequence (Q99572 whole entry): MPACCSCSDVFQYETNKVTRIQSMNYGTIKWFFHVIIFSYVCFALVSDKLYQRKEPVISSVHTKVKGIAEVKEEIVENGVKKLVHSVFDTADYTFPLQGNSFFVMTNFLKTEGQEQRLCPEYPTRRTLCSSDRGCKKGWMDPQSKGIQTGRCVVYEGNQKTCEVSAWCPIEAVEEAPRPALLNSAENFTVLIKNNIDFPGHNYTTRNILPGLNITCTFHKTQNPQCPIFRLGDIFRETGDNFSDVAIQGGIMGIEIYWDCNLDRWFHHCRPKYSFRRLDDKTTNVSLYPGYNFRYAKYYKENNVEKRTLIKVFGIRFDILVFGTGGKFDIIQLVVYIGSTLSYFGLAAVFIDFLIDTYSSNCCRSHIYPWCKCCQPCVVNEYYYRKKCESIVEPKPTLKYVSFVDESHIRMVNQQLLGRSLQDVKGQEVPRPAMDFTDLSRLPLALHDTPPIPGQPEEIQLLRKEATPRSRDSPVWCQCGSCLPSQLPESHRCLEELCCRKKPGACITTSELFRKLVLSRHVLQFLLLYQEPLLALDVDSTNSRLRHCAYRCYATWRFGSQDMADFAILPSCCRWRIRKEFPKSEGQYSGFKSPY
Outline: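 Human HEK293 cells stably expressing recombinant human P2X7; ethidium accumulation stimulated by BzATP was measured.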

IC50 [µM]	Structure (SMILES)
12.2	O=C1N[C@@H](Cc2ccc(OS(=O)(=O)c3cccc4cnccc34)cc2)C(=O)N1Cc1cccc2cnccc12
7.72	CC(C)(C)OC(=O)N1CCC(CN2C(=O)N[C@@H](Cc3ccc(OS(=O)(=O)c4cccc5cnccc45)cc3)C2=O)CC1
5.65	CC(C)(C)C(=O)N1CCC(N2C(=O)NC(=O)C2Cc2ccc(OS(=O)(=O)c3cccc4cnccc34)cc2)CC1 (racemic)
1.01	CC(C)(C)OC(=O)N1CCC(CCN2C(=O)NC(=O)C2Cc2ccc(OS(=O)(=O)c3cccc4cnccc34)cc2)CC1 (racemic)
5.73	O=C1NC(=O)N(CCC2CCN(Cc3ccccc3)CC2)C1Cc1ccc(OS(=O)(=O)c2cccc3cnccc23)cc1 (racemic)
4.99	O=C1NC(=O)N(CCC2CCN(C(=O)c3ccccc3)CC2)C1Cc1ccc(OS(=O)(=O)c2cccc3cnccc23)cc1 (racemic)
11.7	CCC(=O)N1CCC(N2C(=O)NC(=O)C2Cc2ccc(OS(=O)(=O)c3cccc4cnccc34)cc2)CC1 (racemic)
7.22	CC(C)C(=O)N1CCC(N2C(=O)NC(=O)C2Cc2ccc(OS(=O)(=O)c3cccc4cnccc34)cc2)CC1 (racemic)
8.77	CCCC(=O)N1CCC(N2C(=O)NC(=O)C2Cc2ccc(OS(=O)(=O)c3cccc4cnccc34)cc2)CC1 (racemic)
4.88	CC(C)CC(=O)N1CCC(N2C(=O)NC(=O)C2Cc2ccc(OS(=O)(=O)c3cccc4cnccc34)cc2)CC1 (racemic)
0.133	O=C1NC(=O)N(C2CCN(C(=O)C3CCCCC3)CC2)C1Cc1ccc(OS(=O)(=O)c2cccc3cnccc23)cc1 (racemic)
0.023	O=C1NC(=O)N(C2CCN(C(=O)C34CC5CC(CC(C5)C3)C4)CC2)C1Cc1ccc(OS(=O)(=O)c2cccc3cnccc23)cc1 (racemic)
12	CC(C)(C)OC(=O)N1CCC(CN2C(=O)C(Cc3ccc(OS(=O)(=O)c4cccc5cnccc45)cc3)N(Cc3cccc4cnccc34)C2=O)CC1 (racemic)
8.96	O=C1C(Cc2ccc(OS(=O)(=O)c3cccc4cnccc34)cc2)N(CC2CCN(Cc3ccccc3)CC2)C(=O)N1Cc1cccc2cnccc12 (racemic)
1.97	CC(C)(C)OC(=O)N1CCC(CN2C(=O)N(Cc3cccc4cnccc34)C(=O)C2Cc2ccc(OS(=O)(=O)c3cccc4cnccc34)cc2)CC1 (racemic)
3.82	O=C1NC(=O)N(Cc2cccc3cnccc23)C1Cc1ccc(OS(=O)(=O)c2cccc3cnccc23)cc1 (racemic)
1.82	O=C1NC(=O)N(CC2CCN(Cc3ccccc3)CC2)C1Cc1ccc(OS(=O)(=O)c2cccc3cnccc23)cc1 (racemic)
0.885	CC(C)(C)OC(=O)N1CCC(CN2C(=O)NC(=O)C2Cc2ccc(OS(=O)(=O)c3cccc4cnccc34)cc2)CC1 (racemic)
0.355	CC(C)(C)OC(=O)N1CCC(N2C(=O)NC(=O)C2Cc2ccc(OS(=O)(=O)c3cccc4cnccc34)cc2)CC1 (racemic)
1.62	O=C1NC(=O)N(C2CCN(Cc3ccccc3)CC2)C1Cc1ccc(OS(=O)(=O)c2cccc3cnccc23)cc1 (racemic)
0.574	O=C1NC(=O)N(C2CCN(C(=O)c3ccccc3)CC2)C1Cc1ccc(OS(=O)(=O)c2cccc3cnccc23)cc1 (racemic)
0.789	O=C1NC(=O)N(CC2CCN(C(=O)c3ccccc3)CC2)C1Cc1ccc(OS(=O)(=O)c2cccc3cnccc23)cc1 (racemic)
2.29	O=C1NC(=O)N(C2CCN(CC34CC5CC(CC(C5)C3)C4)CC2)C1Cc1ccc(OS(=O)(=O)c2cccc3cnccc23)cc1 (racemic)

biological target: T1, P2X purinoceptor 7; test: Antagonist activity at P2X7 receptor in LPS/IFN-gamma-differentiated human THP1 cells assessed as inhibition of BzATP-induced IL-1beta release preincubated for 30 mins followed by BzATP induction measured after 30 mins by ELISA; type: cell-based, THP-1; settings: not given
Outline: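 Human THP-1 monocytes, LPS-primed, stimulated with BzATP; IL-1β release measured by ELISA. Active compounds were screened at 1 µM, and full concentration-response curves were run to obtain IC50.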

IC50 [µM]	Structure (SMILES)
0.08	O=C1NC(=O)N(C2CCN(C(=O)C3CCCCC3)CC2)C1Cc1ccc(OS(=O)(=O)c2cccc3cnccc23)cc1 (racemic)
0.014	O=C1NC(=O)N(C2CCN(C(=O)C34CC5CC(CC(C5)C3)C4)CC2)C1Cc1ccc(OS(=O)(=O)c2cccc3cnccc23)cc1 (racemic)

biological target: T2, P2X purinoceptor 7 (Homo sapiens) (UniProt Q99572); test: Antagonist activity at P2X7 receptor in LPS/IFN-gamma-differentiated human THP1 cells assessed as inhibition of BzATP-induced IL-1beta release at 1 uM preincubated for 30 mins followed by BzATP induction measured after 30 mins by ELISA relative to control; type: cell-based; settings: THP-1
T2 sequence (whole entry): T1 sequence (Q99572 whole entry)
Outline: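 LPS-primed THP-1 human monocytes were stimulated with BzATP, and IL-1β release was measured by ELISA. Test compound was given at a single concentration of 1 µM, and results are expressed as percent inhibition of BzATP-induced IL-1β release.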

inhibition [%]	Structure (SMILES)
52	O=C1N[C@@H](Cc2ccc(OS(=O)(=O)c3cccc4cnccc34)cc2)C(=O)N1Cc1cccc2cnccc12
45	CC(C)(C)OC(=O)N1CCC(CN2C(=O)N[C@@H](Cc3ccc(OS(=O)(=O)c4cccc5cnccc45)cc3)C2=O)CC1
49	CC(C)(C)C(=O)N1CCC(N2C(=O)NC(=O)C2Cc2ccc(OS(=O)(=O)c3cccc4cnccc34)cc2)CC1 (racemic)
54	CC(C)(C)OC(=O)N1CCC(CCN2C(=O)NC(=O)C2Cc2ccc(OS(=O)(=O)c3cccc4cnccc34)cc2)CC1 (racemic)
33	O=C1NC(=O)N(CCC2CCN(C(=O)c3ccccc3)CC2)C1Cc1ccc(OS(=O)(=O)c2cccc3cnccc23)cc1 (racemic)
48	CCC(=O)N1CCC(N2C(=O)NC(=O)C2Cc2ccc(OS(=O)(=O)c3cccc4cnccc34)cc2)CC1 (racemic)
33	CC(C)C(=O)N1CCC(N2C(=O)NC(=O)C2Cc2ccc(OS(=O)(=O)c3cccc4cnccc34)cc2)CC1 (racemic)
37	CCCC(=O)N1CCC(N2C(=O)NC(=O)C2Cc2ccc(OS(=O)(=O)c3cccc4cnccc34)cc2)CC1 (racemic)
45	CC(C)CC(=O)N1CCC(N2C(=O)NC(=O)C2Cc2ccc(OS(=O)(=O)c3cccc4cnccc34)cc2)CC1 (racemic)
50	CC(C)(C)OC(=O)N1CCC(CN2C(=O)C(Cc3ccc(OS(=O)(=O)c4cccc5cnccc45)cc3)N(Cc3cccc4cnccc34)C2=O)CC1 (racemic)
42	O=C1C(Cc2ccc(OS(=O)(=O)c3cccc4cnccc34)cc2)N(CC2CCN(Cc3ccccc3)CC2)C(=O)N1Cc1cccc2cnccc12 (racemic)
44	CC(C)(C)OC(=O)N1CCC(CN2C(=O)N(Cc3cccc4cnccc34)C(=O)C2Cc2ccc(OS(=O)(=O)c3cccc4cnccc34)cc2)CC1 (racemic)
38	O=C1NC(=O)N(Cc2cccc3cnccc23)C1Cc1ccc(OS(=O)(=O)c2cccc3cnccc23)cc1 (racemic)
52	O=C1NC(=O)N(CC2CCN(Cc3ccccc3)CC2)C1Cc1ccc(OS(=O)(=O)c2cccc3cnccc23)cc1 (racemic)
60	CC(C)(C)OC(=O)N1CCC(CN2C(=O)NC(=O)C2Cc2ccc(OS(=O)(=O)c3cccc4cnccc34)cc2)CC1 (racemic)
59	CC(C)(C)OC(=O)N1CCC(N2C(=O)NC(=O)C2Cc2ccc(OS(=O)(=O)c3cccc4cnccc34)cc2)CC1 (racemic)
60	O=C1NC(=O)N(C2CCN(C(=O)c3ccccc3)CC2)C1Cc1ccc(OS(=O)(=O)c2cccc3cnccc23)cc1 (racemic)
59	O=C1NC(=O)N(CC2CCN(C(=O)c3ccccc3)CC2)C1Cc1ccc(OS(=O)(=O)c2cccc3cnccc23)cc1 (racemic)
49	O=C1NC(=O)N(C2CCN(CC34CC5CC(CC(C5)C3)C4)CC2)C1Cc1ccc(OS(=O)(=O)c2cccc3cnccc23)cc1 (racemic)
